ChEMBL document CHEMBL1147157, “Virtual screening for novel openers of pancreatic K(ATP) channels” (J Med Chem, 2007)

What was measured:
[1] = target: Sulfonylurea receptor 1, Kir6.2 (Homo sapiens, UniProt Q09428+Q14654); experiment: Activity at Kir6.2/SUR1 KATP channels expressed in HEK293 cells assessed as repolarization of tolbutamide-induced membrane depolarization; type: cell-based
[2] = target: Sulfonylurea receptor 1, Kir6.2 (Homo sapiens) (UniProt Q14654+Q09428); experiment: Activity at Kir6.2/SUR1 KATP channels expressed in HEK293 cells assessed as repolarization of tolbutamide-induced membrane depolarization relative to BPDZ73; type: cell-based
Method in brief: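 HEK 293 cells stably expressing human Kir6.2/SUR1, seeded on poly(lysine)-coated plates, cultured 2 days. Membrane-potential fluorescent dye (ex 490/em 550 nm) in loading buffer/HBSS with 10 µM tolbutamide, 34 °C; fluorescence read before and 5-10 min after compound.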

[3] = Inhibition of insulin release from rat INS-1E cells

Sulfonylurea receptor 1, Kir6.2, sequence (Q14654 whole entry): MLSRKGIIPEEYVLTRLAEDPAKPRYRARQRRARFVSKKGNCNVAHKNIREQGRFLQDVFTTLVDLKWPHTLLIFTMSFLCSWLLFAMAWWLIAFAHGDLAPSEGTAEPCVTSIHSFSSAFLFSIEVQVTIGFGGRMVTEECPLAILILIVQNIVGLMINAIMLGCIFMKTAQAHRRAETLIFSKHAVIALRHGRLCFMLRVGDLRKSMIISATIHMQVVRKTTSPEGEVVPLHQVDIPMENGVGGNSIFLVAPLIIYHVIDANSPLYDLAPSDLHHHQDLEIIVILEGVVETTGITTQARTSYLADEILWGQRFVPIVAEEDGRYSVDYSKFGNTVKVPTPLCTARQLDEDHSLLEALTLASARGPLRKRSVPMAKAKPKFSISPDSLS
Sulfonylurea receptor 1, Kir6.2, sequence (Q09428 whole entry): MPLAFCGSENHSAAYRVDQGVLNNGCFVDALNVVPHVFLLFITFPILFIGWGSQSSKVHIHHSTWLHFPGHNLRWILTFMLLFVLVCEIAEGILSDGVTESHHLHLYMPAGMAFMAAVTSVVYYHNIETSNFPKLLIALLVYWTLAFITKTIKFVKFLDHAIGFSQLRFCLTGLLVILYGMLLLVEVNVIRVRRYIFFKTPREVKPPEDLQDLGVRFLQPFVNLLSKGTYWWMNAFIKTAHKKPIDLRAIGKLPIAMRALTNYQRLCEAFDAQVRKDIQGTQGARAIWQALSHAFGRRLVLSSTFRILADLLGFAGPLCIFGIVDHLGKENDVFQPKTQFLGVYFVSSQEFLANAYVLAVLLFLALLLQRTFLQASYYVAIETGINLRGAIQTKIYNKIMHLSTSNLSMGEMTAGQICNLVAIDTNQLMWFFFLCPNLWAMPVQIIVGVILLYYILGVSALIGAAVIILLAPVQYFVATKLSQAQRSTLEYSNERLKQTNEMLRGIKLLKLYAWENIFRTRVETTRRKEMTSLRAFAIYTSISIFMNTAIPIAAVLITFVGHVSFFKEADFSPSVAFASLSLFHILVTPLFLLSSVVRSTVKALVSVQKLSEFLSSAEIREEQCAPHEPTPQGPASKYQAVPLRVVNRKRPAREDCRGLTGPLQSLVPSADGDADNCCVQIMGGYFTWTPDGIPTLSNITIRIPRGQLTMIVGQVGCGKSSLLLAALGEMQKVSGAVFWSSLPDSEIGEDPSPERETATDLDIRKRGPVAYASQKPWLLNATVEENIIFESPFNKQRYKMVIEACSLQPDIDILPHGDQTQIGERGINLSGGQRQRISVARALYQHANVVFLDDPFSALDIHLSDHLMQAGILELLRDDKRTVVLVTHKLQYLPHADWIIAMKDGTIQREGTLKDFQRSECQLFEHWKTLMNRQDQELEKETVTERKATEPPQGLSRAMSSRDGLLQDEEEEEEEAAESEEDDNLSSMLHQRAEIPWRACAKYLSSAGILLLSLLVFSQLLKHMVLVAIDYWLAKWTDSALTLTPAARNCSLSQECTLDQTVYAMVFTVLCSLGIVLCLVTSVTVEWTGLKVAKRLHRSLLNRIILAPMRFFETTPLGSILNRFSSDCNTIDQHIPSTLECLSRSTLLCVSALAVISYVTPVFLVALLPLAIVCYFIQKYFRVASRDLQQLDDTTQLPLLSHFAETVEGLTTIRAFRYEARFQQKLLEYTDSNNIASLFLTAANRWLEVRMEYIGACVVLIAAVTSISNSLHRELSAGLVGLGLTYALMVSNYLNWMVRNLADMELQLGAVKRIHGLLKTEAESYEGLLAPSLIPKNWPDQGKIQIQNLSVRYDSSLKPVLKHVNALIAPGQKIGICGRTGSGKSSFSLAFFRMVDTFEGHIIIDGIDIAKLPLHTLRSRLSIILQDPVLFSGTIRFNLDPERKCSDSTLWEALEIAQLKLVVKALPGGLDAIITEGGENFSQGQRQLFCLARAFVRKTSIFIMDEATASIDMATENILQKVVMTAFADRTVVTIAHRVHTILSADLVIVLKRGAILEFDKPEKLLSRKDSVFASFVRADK

SMILES: N#Cc1c(-c2ccccc2)c(-c2ccccc2)n[nH]c1=O
- EC50 [1]: > 30 µM
- Emax [2]: 55%

SMILES: NC(=O)c1ccccc1NS(=O)(=O)c1ccc(Cl)cc1
- EC50 [1]: > 30 µM
- Emax [2]: 47%

SMILES: CC1=Nc2ccc(Cl)cc2S(=O)(=O)N1 [DIAZOXIDE]
- EC50 [3]: 20.3 µM

SMILES: CC(C)NC1=NS(=O)(=O)c2cc(Cl)ccc2N1
- EC50 [1]: 0.25 µM
- Emax [2]: 100%
- IC50 [3]: 0.94 µM

SMILES: COc1ccc2[nH]c(N3CCCCC3)nc2c1
- EC50 [1]: > 30 µM
- Emax [2]: 52%

SMILES: CC(=O)Nc1nc2ccccc2n1CCN1CCCC1
- EC50 [1]: > 30 µM
- Emax [2]: 55%

SMILES: COc1ccc2nc(C(F)(F)F)c(C#N)c(N)c2c1
- EC50 [1]: 15 µM
- Emax [2]: 160%
- IC50 [3]: 25 µM

SMILES: O=c1[nH]cnc2ncc(-c3ccccc3)nc12
- EC50 [1]: > 30 µM
- Emax [2]: 84%

SMILES: OCCn1c(-c2ccc(F)cc2)cs/c1=N\c1ccc(F)cc1
- EC50 [1]: 21 µM
- Emax [2]: 105%
- IC50 [3]: 18 µM

SMILES: O=C(Nc1nccs1)c1c(O)c2cc(Cl)ccc2oc1=O
- EC50 [1]: > 30 µM
- Emax [2]: 171%
- IC50 [3]: 56 µM
